# Bioassay records deposited in PubChem BioAssay by several laboratories.
# MrgX1 antag: human MrgX1 receptor antagonism, primary screen | Q96LB2 | MRGX1-HEK293 calcium flux, Fluo-4, BAM8-22 antagonism; active compounds read low | B-score at 10 µM | 310,000 compounds, 1.3% hits;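 active = calcium-response B-score plate-corrected more than 3 library SD below zero, starting fluorescence within 5 deviations, no agonist response on first addition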;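 note: peak minus trough fluorescence over baseline after final BAM8-22 challenge near maximal dose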
# Target sequence (Q96LB2 whole entry, looked up): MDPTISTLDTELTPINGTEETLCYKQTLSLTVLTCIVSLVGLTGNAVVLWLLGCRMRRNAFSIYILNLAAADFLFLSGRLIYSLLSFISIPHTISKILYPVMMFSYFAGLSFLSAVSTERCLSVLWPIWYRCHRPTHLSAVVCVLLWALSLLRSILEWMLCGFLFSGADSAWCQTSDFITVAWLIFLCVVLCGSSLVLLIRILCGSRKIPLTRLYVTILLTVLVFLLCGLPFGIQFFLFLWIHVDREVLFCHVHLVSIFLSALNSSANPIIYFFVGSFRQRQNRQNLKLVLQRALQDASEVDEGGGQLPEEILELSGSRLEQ
# RGS4 act: potentiators or activators of RGS4. AID 463111. B-score at 10 µM. 310,000 compounds, 0.92% hits. HEK293 M3R/inducible RGS4, carbachol calcium flux Fluo4; active compounds read low;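 active = B-score of the integrated calcium signal more than 4 SD below the library mean, with starting fluorescence not abnormally high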;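 note: negative B-score means reduced calcium response which marks RGS4 activation or potentiation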
#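 Also added: carbachol at ECmax as muscarinic agonist stimulus; Assay system: HEK293 cells with stable M3R and inducible RGS4; Timing: overnight RGS4 induction, 30 min dye load 37 °C, 20 min compound RT; Measured by: Fluo4-AM (2 µM) calcium-flux fluorescence, kinetic read.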
# MrgX1 PAM: human MrgX1 positive allosteric modulation, primary screen | Q96LB2 | MrgX1-HEK293, Fluo-4 calcium flux, FDSS; active compounds read high | B-score at 10 µM | 310,000 compounds, 0.63% hits | AID 588675;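 active = plate-corrected calcium response at least 3 library SD above typical, normal starting fluorescence, not activating the receptor alone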;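 note: compound read alongside a low EC10 to EC30 dose of BAM8-22 agonist; peak minus trough fluorescence over baseline measured at the second addition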
# MrgX1 agonist: agonists of human MrgX1 receptor; Q96LB2; MrgX1-HEK293 cells, Fluo-4 calcium fluorescence, agonist mode; active compounds read high; B-score at 10 µM; 310,000 compounds, 0.44% hits;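 active = calcium response B-score plate-corrected fluorescence ratio at least 3 library SD, with starting fluorescence B-score inside 5 SD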
#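 times = overnight plating, then 30 min 37 °C plus 30 min room-temperature dye loading | assay system = stable human MrgX1 HEK293 cell line | input = fifteen thousand cells per well | signal = kinetic calcium dye fluorescence, Fluo-4 NW | dosing = compound delivered in addition one of three | read-out = B-scored fluorescence response ratio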
# RGS4 block: human RGS4 inhibition; P49798; HEK293 M3R/RGS4 inducible, Fluo-4 calcium flux; active compounds read high; triggered by carbachol at its EC20; B-score at 10 µM; 310,000 compounds, 0.45% hits; AID 463165;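 active = B-score, a plate-corrected calcium signal, over three deviations above library mean, with baseline fluorescence within five deviations of library mean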;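 note: RGS4 expression induced by doxycycline in cells with stable M3 receptor; B-score is computed from the integrated fluorescence ratio over baseline after carbachol; higher B-score means a larger calcium signal and so more RGS4 inhibition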
# Target sequence (P49798 whole entry, looked up): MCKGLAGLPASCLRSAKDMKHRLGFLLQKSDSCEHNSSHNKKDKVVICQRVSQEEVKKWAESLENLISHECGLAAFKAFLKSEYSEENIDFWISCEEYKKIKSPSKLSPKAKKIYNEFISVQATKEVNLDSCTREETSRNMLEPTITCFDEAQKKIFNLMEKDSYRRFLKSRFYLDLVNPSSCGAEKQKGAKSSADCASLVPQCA
# Hep lipid drop: modulators of hepatic lipid droplet formation; AML12 mouse hepatocytes, oleate lipid droplets, BODIPY imaging; inhibition, % at 6.5 µM; 240,000 compounds, 0.4% hits; AID 1656;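 active = lipid droplet intensity inhibited by at least 50%, with more than 500 cells counted; inconclusive = wells with under 300 cells, treated as cytotoxic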
#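 Assay system: AML12 mouse liver cells | Compound dosing: One dose, 6.5 µM compound | Read-out basis: Droplet intensity reduction, % inhibition | Measured by: Fluorescence imaging, 20x objective, two fields per well | Schedule: Overnight treatment with compound plus oleate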
# MrgX1 antag conf: human MrgX1 receptor antagonism, re-confirmation screen; shares compounds with MrgX1 antag; MrgX1-HEK293, BAM8-22 calcium flux, Fluo-4; active compounds read low; remaining BAM8-22 calcium response % of control (active compounds read low), % at 10 µM; 2,300 compounds, 19% hits;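 active = remaining agonist calcium response no higher than 100% minus 3 SD of agonist-only control wells, with starting fluorescence near control levels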;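 note: agonist BAM8-22 given at a near maximal EC90 to ECmax level; peak minus minimum fluorescence divided by baseline after agonist addition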
# HEK293 Ca flux: MrgX1 antagonist counter-screen hit in parental HEK293 cells; Fluo-4 calcium fluorescence, FDSS; AID 624111; fluorescence ratio F(max-min)/F0 at 10 µM; 4,000 compounds, 2% hits; shares compounds with MrgX1 antag;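 active = duplicate-averaged calcium fluorescence ratio at least three times the standard deviation of buffer wells, a nonspecific response in parental cells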
# HEK293 Ca counter: activity in parental HEK293 cells without MrgX1 | parental HEK293 calcium flux, Fluo-4 fluorescence ratio; active compounds read high | fluorescence ratio F(max-min)/F0 at 10 µM | 4,000 compounds, 0.4% hits | shares compounds with MrgX1 antag | AID 624114;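 active = calcium fluorescence ratio, averaged over duplicates, at least 3 SD of the buffer-well ratio, meaning a nonspecific response in receptor-free cells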;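 note: untransfected parental HEK293 lacking MrgX1 used as counterscreen for MrgX1 allosteric activators; fluorescence change taken during the second addition on a kinetic imager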
# HEK293 Ca cntr2: activity in parental HEK293 cells lacking MrgX1 receptor; shares compounds with MrgX1 antag; fluorescence ratio F(max-min)/F0 at 10 µM; Fluo-4 calcium fluorescence (FDSS); active compounds read high; 4,000 compounds, 8.7% hits;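 active = calcium fluorescence ratio at least three times the spread of buffer wells, meaning a non-specific response in parental cells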
# Active calls of the source: *; i = inactive; ? = inconclusive; . = no result shown. Most compounds without a hit are left out; they make up all but 3.8% or so of the library.
SMILES,MrgX1 antag,RGS4 act,MrgX1 PAM,MrgX1 agonist,RGS4 block,Hep lipid drop,MrgX1 antag conf,HEK293 Ca flux,HEK293 Ca counter,HEK293 Ca cntr2
Cc1ccc(C(C)n2cc(C(=O)NCc3ccccn3)nn2)cc1 (stereo not drawn),i,i,i,i,i,7,.,.,.,.
COc1cc(/C=C2\SC(=S)N(NC(=O)c3ccccc3OC)C2=O)ccc1O,i,i,i,i,i,0,.,.,.,.
COc1ccc(N2CCN(C(=O)CCc3nnc4ccc(N5CCCC5)nn34)CC2)cc1,i,i,i,i,i,-8,.,.,.,.
CCOc1ccc(CNC(=O)CCc2cn(Cc3ccccc3)c3ccccc23)cc1,i,i,i,i,i,-11,.,.,.,.
CN(C(=O)C1CCC(=O)N(CCCN2CCCC2=O)C1)C(C1CC1)C1CC1 (stereo not drawn),i,i,i,i,i,15,.,.,.,.
Cc1cc(NC(=O)COC(=O)C(Nc2ccc(C(F)(F)F)cc2Cl)C(C)C)no1 (stereo not drawn),i,i,i,i,i,-5,.,.,.,.
CC(CCc1ccccc1)NC(=O)C(C)OC(=O)c1ccco1 (stereo not drawn),i,i,i,i,i,.,.,.,.,.
CCN=C1SC(C(=O)Nc2cccc(Cl)c2)CC(=O)N1CC (stereo not drawn),i,i,i,i,i,-9,.,.,.,.
CCn1c(CNc2ccc(Cl)cc2)nnc1SCC#N,i,i,i,i,i,2,.,.,.,.
O=C(NC1CCN(Cc2ccccc2)CC1)c1ccccc1OCc1ccccc1,i,i,i,i,i,-18,.,.,.,.
C=CCN1C(=O)c2cccc3c(Br)ccc(c23)C1=O,-7.6*,i,i,i,i,21,i,i,i,i
CN1CCN(C(=O)c2cnn(-c3ccccc3)c2NC(=O)c2cccs2)CC1,-5.9*,i,i,i,i,.,i,i,i,i
O=C(c1ccc(Br)o1)N1CCN(C23CC4CC(CC(C4)C2)C3)CC1,-5*,i,i,i,i,-6,i,i,i,i
CCOc1c(OC)cccc1C1CC(=O)Nc2cc3c(cc21)OCCO3 (stereo not drawn),-4.9*,i,i,i,i,-1,i,i,i,i
Cc1cc(C(=O)COC(=O)c2ccc3c(c2)NC(=O)CS3)c(C)n1CC1CCCO1 (stereo not drawn),-5.9*,i,i,i,i,3,i,i,i,i
Cc1ccc2nc(C(C)O)[nH]c2c1 (stereo not drawn),-7.1*,i,i,i,i,.,64%*,i,i,i
O=C1CC(=O)N(CCc2ccccc2)C(=O)N1CCc1ccccc1,-11*,i,i,i,i,3,79%*,i,i,i
CCOC(=O)c1ccc(NS(=O)(=O)c2c(N)n(C)c(=O)n(C)c2=O)cc1,i,i,i,i,i,.,.,.,.,.
O=C(NCCN1CCOCC1)c1ccc2c(c1)ncn2C1CCCCC1,-6.8*,i,i,i,i,.,i,i,i,i
CN(CC(=O)Nc1c(Cl)cccc1Cl)C(=O)C1CSC2(C)CCC(=O)N12 (stereo not drawn),-6.8*,i,i,i,i,.,i,i,i,i
